In the library only some 11% were active in any assay of this set; here they are far more common.
M1 antagonist: blocks the rat M1 muscarinic receptor response to acetylcholine; P08482; CHO-M1 cells, Fluo-4 calcium, ACh EC80 antagonist mode; active compounds read low; B-score at 10 µM; hit rate 3.4% among 64,000;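 active means calcium fluorescence response, raw or row-and-column corrected B-score, differing from the plate sample mean either way at a set confidence level, mostly lower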
SF-1 act: activators of human nuclear receptor SF-1 | Q13285 | CHO-K1 Gal4-SF-1 LBD luciferase reporter; % increase over DMSO SF-1-specific signal | activation, % at 10 µM | hit rate 1.9% among 65,000 | AID 522;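 active means activation above the mean activation of all tested compounds plus 3 SD, cut at about 50% in these data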
Target sequence (Q13285 whole entry, looked up, the tested form may be a part): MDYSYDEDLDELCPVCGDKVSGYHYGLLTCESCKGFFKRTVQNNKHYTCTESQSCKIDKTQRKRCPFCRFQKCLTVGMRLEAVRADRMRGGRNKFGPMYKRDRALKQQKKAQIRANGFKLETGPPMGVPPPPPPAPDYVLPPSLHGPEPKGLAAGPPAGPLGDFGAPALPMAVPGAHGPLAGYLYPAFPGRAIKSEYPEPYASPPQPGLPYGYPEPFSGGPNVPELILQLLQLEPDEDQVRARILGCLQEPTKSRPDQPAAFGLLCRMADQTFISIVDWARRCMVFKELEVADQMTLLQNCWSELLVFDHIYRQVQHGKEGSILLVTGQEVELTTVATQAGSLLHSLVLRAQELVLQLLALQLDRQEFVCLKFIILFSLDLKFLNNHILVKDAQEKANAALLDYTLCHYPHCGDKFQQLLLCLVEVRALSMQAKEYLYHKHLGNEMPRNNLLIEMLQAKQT
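Material: CHO-K1 cells with Gal4–hSF-1 LBD chimera plus Gal4-driven luciferase / Input: 4,000 CHO-K1 cells per well / Incubation: compound exposure 20 h at 37 °C / Signal: luminescence read 15 min after SteadyLite luciferase reagent, after room-temperature equilibration / Read-out: percent activation versus DMSO / Benchmarks: DMSO negative control and −SF1 background wells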
M1 ag: agonists of M1 muscarinic receptor | CHO-M1 cells, Fluo-4 calcium fluorescence, agonist mode; active compounds read high | hit rate 3% among 64,000 | AID 626 | B-score at 10 µM;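 active means fluorescence rise, raw or as B-score row- and column-corrected plate score, outside the 99.7% band of its plate's samples, either direction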
D1 mod: allosterically modulates the human D1 dopamine receptor; hit rate 5.9% among 58,000; B-score at 10 µM; HEK293 D1, CRE-luciferase, dopamine EC30 potentiation; actives deviate in either direction; P21728;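 active means luminescence count or its row- and column-corrected plate score outside the 99.7% band of the plate's sample wells, on either side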
mHtt clearance: compounds clearing mutant huntingtin protein | HeLa Exon1htt(103Q)mCFP, aggregate imaging; zero = plate's median compound well | hit rate 0.42% among 47,000 | inhibition, % at 1.5 µM;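 active means inhibition of aggregate fluorescence above about 70%, also judged a hit by eye on the cell image, limit read from the data, passing the limit was not always enough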;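 further: cells exposed to compound for three days before fixation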
RORa activator: RORA (human) activation; CHO-K1 Gal4-RORA LBD luciferase reporter, luminescence; percent increase over mock-subtracted basal signal; activation, % at 10 µM; hit rate 1.5% among 65,000; AID 560;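 active means activation above the mean of all tested compounds plus 3 SD, cut at about 49% in these data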;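 further: 0% = DMSO-treated RORA cells and 100% = added signal equal to DMSO minus mock-transfected cells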
D1 mod confirm: D1 receptor (human) allosteric modulation, confirmed | shares compounds with D1 mod | hit rate 88% among 2,200 | luminescence at 10 µM | HEK293 D1 CRE-luciferase, dopamine EC30 potentiation; active compounds read high;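 active means luminescence in either of two replicates above the same-plate mean plus 3 SD of the low-dose dopamine control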
D1 no dopamine: secondary test of D1 modulators: activity without dopamine | luminescence at 10 µM | HEK293 D1 CRE-luciferase, luminescence, no dopamine; active compounds read high | hit rate 0.8% among 1,900 | shares compounds with D1 mod; in the data active means luminescence above about 3900
Isoprot counter: alters isoproterenol CRE-luciferase response in HEK293 cells; shares compounds with D1 mod; HEK293 D1 CRE-luciferase, isoproterenol EC30 counter-screen; calls only at 10 µM; hit rate 63% among 2,200;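 active means luminescence in either replicate above plate mean of wells with a partly effective reference agonist dose plus 3 SD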;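 further: isoproterenol raises cAMP through native beta-adrenoceptor Gs so signal bypasses D1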
The depositor's hits bear a star; i = inactive; x = not tested or not shown; + = active, no number.

SMILES	M1 antagonist	SF-1 act	M1 ag	D1 mod	mHtt clearance	RORa activator	D1 mod confirm	D1 no dopamine	Isoprot counter
CSC1=NCCN1C(=O)c1ccc(Br)o1	-0.32	-9	-1	5.7*	18	26	11560*	1672	i
CS(=O)(=O)c1nc(-c2ccccc2)cc(C(F)(F)F)n1	-0.0034	-52	0.026	4.1*	x	-49	6308*	x	i
CCOc1ccccc1-n1c(SCC(=O)Nc2ccc(CC)cc2)nc2n[nH]c(C)c2c1=N	-0.32	-84	-0.66	2*	x	16	7472	1852	i
COc1ccc(N2CCN(c3ccc(NC(=O)c4ccc5c(c4)OCO5)cc3C#N)CC2)cc1	0.85	17	-0.84	6.4*	x	10	5936	x	i
O=C(Nc1ccc(Cl)cc1C(=O)NCc1cccnc1)c1ccco1	0.074	-4	1.3	10*	23	-14	16768*	1484	+
CCc1nc(N2CCCCC2)c2oc3ccccc3c2n1	-0.15	2	1.3	6.3*	x	13	6440*	1852	i
CCOC(=O)c1oc2ccc(S(=O)(=O)N3CCOCC3)cc2c1C	-0.21	13	-1.2	4.3*	-64	-4	7344*	1548	i
COc1ccc(Cn2c(CCCO)nc3ccccc32)cc1OC	0.056	8	0.1	14*	x	21	15968*	1476	+
C=CCOC(=O)C(C#N)c1nc2ccccc2nc1N1CCCC1 (stereo unspecified)	-0.2	-4	3.4	3.1*	-121	26	15796*	1724	+
CCc1c(C)c(C#N)c2nc3ccccc3n2c1N(C)C	2.3*	5	1.1	4.9*	-40	-18	9428*	1532	+
CCOC(=O)C1CCN(Cc2ccc(F)cc2)CC1	-0.88	-15	-0.64	-0.61	36	3	x	x	x
O=C(c1cc(C2CC2)nc2ccc(Br)cc12)N1N=C(C(F)F)CC1(O)C(F)F (stereo unspecified)	x	x	x	x	23	x	x	x	x
COc1ccc(C(=O)N2CCN=C2SCc2cccnc2)cc1OC	-0.076	-5	0.14	4.8*	-90	-12	9852*	1576	+
CCOc1ccc(-c2nn[nH]n2)cc1	0.044	32	0.8	-0.5	x	13	x	x	x
CCN(CC)CC(=O)N1c2ccccc2Sc2ccc(Cl)cc21	x	x	x	x	-14	x	x	x	x
O=C(Nc1nonc1NC(=O)C1CCCCC1)C1CCCCC1	-0.96	-15	-0.77	17*	-30	-12	25348*	1748	+
Cn1c(C(=O)NCC2CCCO2)cc2c(=O)n(C)c3ccccc3c21 (stereo unspecified)	0.67	1	-1.5	0.79	x	2	x	x	x
CC1(c2cc(C(F)(F)F)n3nc(C(=O)O)cc3n2)CC1	x	x	x	x	-55	x	x	x	x
Cn1c(=O)[nH]c(=O)c2c1nc(CN1CCN(Cc3ccccc3)CC1)n2CC(N)=O	-0.99	4	-0.23	0.46	x	-10	x	x	x
CN(C)C(=O)CSc1nnc2sc3ccccc3n12	0.11	4	0.41	x	-68	-2	x	x	x
CCOC(=O)CSc1nc2c(c(=O)[nH]c(=O)n2C)n1CCCc1ccccc1	x	-17	x	-0.066	-15	10	x	x	x
Clc1cccc(Nc2c3c(nc4ncnn24)CCC3)c1	-0.11	12	-1.7	4.7*	43	-18	8280*	1584	i
Cc1ccc2c(c1)c(-c1ccccc1)nc1nncn12	-0.28	-10	-0.035	9.1*	x	-15	13296*	1752	+
CCOC(=O)N1CCN(S(=O)(=O)c2cc(Cl)c(OC)cc2Cl)CC1	0.043	-10	-0.26	0.94	-25	3	x	x	x
CSc1nc2c(c(-c3ccccc3)c1C#N)CCC2	x	x	x	x	-2	x	x	x	x
SMILES	M1 antagonist	SF-1 act	M1 ag	D1 mod	mHtt clearance	RORa activator	D1 mod confirm	D1 no dopamine	Isoprot counter
Cc1cc(C)c(C)c(OCC(=O)N2CCCCCC2)c1	x	x	x	x	-14	x	x	x	x
CCCc1nc2sc3c(SCC(=O)NCc4ccco4)ncnc3c2c2c1CCC2	-0.39	8	-0.54	5.3*	x	4	8768*	1628	i
CCCCOC(=O)c1cc(-c2ccc(/C=N/n3cnnc3)o2)ccc1Cl	x	x	x	x	-10	x	x	x	x
C/C(=N\NC(=O)COc1ccc([N+](=O)[O-])cc1)C(C)(C)C	x	x	x	x	37	x	x	x	x
COc1ccc(CCC(=O)NC2=NCCS2)cc1OC	0.043	-5	0.098	0.16	x	-30	x	x	x
CCN(CCNC(=O)CC1Oc2ccccc2NC1=O)c1ccccc1 (stereo unspecified)	-1.4	-3	0.68	3*	65	19	4876	1496	i
Cc1nnc(NCc2ccco2)c2ccccc12	0.049	-8	1.2	0.53	34	-9	x	x	x
COc1ccc(Nc2nc(Nc3ccc(OC)cc3)nc(SC3=NCCS3)n2)cc1	x	x	x	x	36	x	x	x	x
COc1ccc(S(=O)(=O)N2CCSC2c2ccc(OC)c(OC)c2)cc1 (stereo unspecified)	-0.63	-2	-1.2	4.2*	x	-1	10220*	1664	i
COC(=O)c1ccc(CSc2nc3c(cnn3-c3ccccc3)c(=O)[nH]2)o1	0.28	0	-0.18	6.5*	x	-2	12392*	1648	+
Cc1ccccc1-n1c(SCc2ccccn2)nc2n[nH]c(C)c2c1=N	-0.9	6	-0.44	2.3	-48	1	x	x	x
COCCNc1nc(=S)[nH]c2cc(OC)c(OC)cc12	0.37	5	1.5	0.062	-23	-7	x	x	x
CCOC(=O)CSc1nnc(CNC(=O)c2ccco2)n1C	-0.14	-13	0.5	-1.1	-23	-20	x	x	x
Cc1cc2nc(C)c(Cc3ccccc3)c(=O)n2[nH]1	0.77	-6	-0.12	-0.3	-35	-13	x	x	x
O=c1nc2scc(-c3ccccc3)n2c2ccccc12	-0.73	-12	1	3.4*	x	-1	17356*	1720	i
N#Cc1nc(Cc2ccccc2)oc1NCc1ccccc1Cl	-1.6	21	0.21	12*	x	10	11100*	1556	+
O=C(c1ccco1)c1cn[nH]c1-c1ccc(Cl)cc1O	-0.6	8	0.9	0.37	x	13	x	x	x
CCOc1nc(Nc2ccc(-c3nc4ccccc4o3)cc2)nc(N2CCOCC2)n1	0.0079	4	0.031	0.007	x	-20	x	x	x
COCCNc1oc(-c2ccc(C)cc2)nc1C#N	0.28	61*	-0.29	5.1*	10	48	5796*	1872	i
